MrgX1 PAM – positive allosteric modulators of MrgX1, primary screen, HEK293 cells, Fluo-4 calcium flux | B-score at 10 µM | FDSS; active compounds read high | actives 0.63% (n = 310,000) | AID 588675, 2011 | Mas-related G-protein coupled receptor member X1 (Homo sapiens), Q96LB2;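 active = plate-corrected calcium response at least 3 library SD above typical, normal starting fluorescence, not activating the receptor alone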;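 note: compound read alongside a low EC10 to EC30 dose of BAM8-22 agonist; peak minus trough fluorescence over baseline measured at the second addition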
Target sequence (Q96LB2 whole entry, looked up): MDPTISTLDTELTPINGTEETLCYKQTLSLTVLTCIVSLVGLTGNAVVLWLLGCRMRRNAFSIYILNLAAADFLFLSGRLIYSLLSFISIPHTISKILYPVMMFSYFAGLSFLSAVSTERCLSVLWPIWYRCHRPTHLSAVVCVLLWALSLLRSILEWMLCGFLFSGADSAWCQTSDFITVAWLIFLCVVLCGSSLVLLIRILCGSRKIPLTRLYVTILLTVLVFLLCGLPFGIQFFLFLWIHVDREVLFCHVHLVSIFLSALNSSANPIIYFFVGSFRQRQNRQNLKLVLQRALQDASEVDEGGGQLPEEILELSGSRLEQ
Lipid droplet – inhibitors of hepatocyte lipid droplet formation, primary screen, imaging, high-throughput imaging, BODIPY stain; actives 0.4% (n = 240,000); AML12 mouse hepatocytes, oleate lipid droplets; inhibition, % at 6.5 µM;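 active = lipid droplet intensity inhibited by at least 50%, with more than 500 cells counted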
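Assay system: AML12 mouse liver cells | Compound: 6.5 µM single-point dosing | Schedule: Overnight exposure | Technique: Fluorescence imaging, 20x objective, two fields per well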
MrgX1 ag – agonists of human MrgX1 receptor, primary screen, HEK293 cells, Fluo-4 calcium flux. Mas-related G-protein coupled receptor member X1 (Homo sapiens), Q96LB2. Fluo-4 calcium fluorescence, agonist mode; active compounds read high. B-score at 10 µM. actives 0.44% (n = 310,000);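 active = calcium response B-score plate-corrected fluorescence ratio at least 3 library SD, with starting fluorescence B-score inside 5 SD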
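Test system: HEK293 cells stably expressing human MrgX1 receptor; amount: 15,000 cells per well; doses: compound delivered in addition one of three; times: overnight plating before 1 h dye loading; detection: Fluo-4 NW calcium-flux fluorescence, kinetic read; read-out basis: B-scored fluorescence response ratio; controls: positive and negative controls per plate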
MrgX1 antagonist – antagonists of human MrgX1 receptor, primary screen, HEK293 cells, Fluo-4 calcium flux; actives 1.3% (n = 310,000); B-score at 10 µM; AID 588676, 2011; Mas-related G-protein coupled receptor member X1 (Homo sapiens), Q96LB2; BAM8-22 antagonism; active compounds read low;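 active = calcium-response B-score plate-corrected more than 3 library SD below zero, starting fluorescence within 5 deviations, no agonist response on first addition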;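 note: peak minus trough fluorescence over baseline after final BAM8-22 challenge near maximal dose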
RGS4 pot – RGS4 potentiators or activators, primary screen, cell-based, HEK293 M3R inducible RGS4, calcium flux | carbachol calcium flux Fluo4; active compounds read low | B-score at 10 µM | actives 0.92% (n = 310,000);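 active = B-score of the integrated calcium signal more than 4 SD below the library mean, with starting fluorescence not abnormally high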;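 note: negative B-score means reduced calcium response which marks RGS4 activation or potentiation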
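Also added: carbachol at ECmax as muscarinic agonist stimulus; Assay system: HEK293 cells with stable M3R and inducible RGS4; Timing: overnight RGS4 induction, 30 min dye load 37 °C, 20 min compound RT; Measured by: Fluo4-AM (2 µM) calcium-flux fluorescence, kinetic read.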
RGS4 block – RGS4 inhibitors, primary screen, cell-based, HEK293 M3R inducible RGS4, calcium flux | actives 0.45% (n = 310,000) | B-score at 10 µM | AID 463165, 2010 | Fluo-4 calcium flux; active compounds read high; triggered by carbachol at its EC20;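 active = B-score, a plate-corrected calcium signal, over three deviations above library mean, with baseline fluorescence within five deviations of library mean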;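 note: RGS4 expression induced by doxycycline in cells with stable M3 receptor; B-score is computed from the integrated fluorescence ratio over baseline after carbachol; higher B-score means a larger calcium signal and so more RGS4 inhibition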
Target sequence (P49798 whole entry, looked up): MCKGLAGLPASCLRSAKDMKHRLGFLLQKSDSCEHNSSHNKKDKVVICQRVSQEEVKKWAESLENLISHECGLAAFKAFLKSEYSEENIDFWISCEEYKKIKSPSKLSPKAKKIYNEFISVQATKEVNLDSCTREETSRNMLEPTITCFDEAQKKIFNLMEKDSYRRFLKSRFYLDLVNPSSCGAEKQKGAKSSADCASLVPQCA
RGS4 act valid – reduced carbachol calcium response, RGS4-induced M3R cells, confirmation, RGS4 activator project, cell-based, HEK293 M3R/RGS4 inducible, calcium flux, duplicate; carbachol calcium flux Fluo4; shares compounds with RGS4 pot; actives 89% (n = 1,100); inhibition, % at 10 µM;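 active = inhibition above 3 SD of the buffer control wells, cut at about 41% in these data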;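 note: signal is the integrated peak-minus-minimum Fluo4 fluorescence over baseline ratio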
M3R Ca counter – RGS4 activator counter-screen hit in non-induced cells; shares compounds with RGS4 pot; HEK293 M3R non-induced RGS4, Fluo4 calcium flux; after carbachol challenge at its EC90; inhibition, % at 10 µM; actives 82% (n = 1,100);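 active = inhibition exceeding 3 SD of buffer-only control wells, cut at about 26% in these data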;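 note: percent drop in integrated peak-minus-baseline over baseline Fluo4 ratio after carbachol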
* hit, by the source's call; i = inactive; · = not tested or not shown. Shown are actives, neighbours in structure and some others; about 3.8% of the full set was active somewhere.

SMILES | MrgX1 PAM | Lipid droplet | MrgX1 ag | MrgX1 antagonist | RGS4 pot | RGS4 block | RGS4 act valid | M3R Ca counter
Cc1ccc(N2C(=O)CSC2c2c(F)cccc2Cl)cc1 (configuration not stated) | i | 4.1 | i | i | -10.4* | i | 93.0* | 91.8*
CCOc1ccccc1C(=O)N/N=C/c1coc2ccc(Cl)cc2c1=O | i | -11.4 | i | i | i | i | · | ·
CCN(CC)S(=O)(=O)c1ccc(N2CCc3ccccc3C2)nc1 | i | 9.3 | i | i | -10.3* | i | 60.0* | 83.8*
c1ccc2c(c1)CCc1ccccc1C2=C1CCNCC1 | i | · | i | i | -11.5* | i | 93.5* | 94.3*
CCOc1ccc(S(=O)(=O)n2cnc3cc(C)c(C)cc32)cc1 | i | -29.4 | i | i | -9.87* | i | 93.5* | 95.3*
CN(CC(=O)Nc1cccc(F)c1)CC(=O)Nc1cccc(S(N)(=O)=O)c1 | i | 0.4 | i | i | i | i | · | ·
O=C(Nc1ccc(Cl)c(Cl)c1)Nc1cc(S(=O)(=O)N2CCOCC2)ccc1N1CCCC1 | i | 19.8 | i | i | -9.15* | i | 72.5* | 27.3*
OC(C#CCN1CCCC1)(c1ccccc1)c1cccc(F)c1 (configuration not stated) | i | -2.8 | i | i | -8.39* | i | 91.5* | 95.8*
CCOC(=O)c1cc2cc(OCc3ccccc3)ccc2nc1C | i | -44.6 | i | i | -10.6* | i | 78.0* | 76.3*
CCOc1ccc(S(=O)(=O)N(CC)CC)cc1NC(=O)c1ccc(N2CCCC2=O)cc1 | i | -5.6 | i | i | i | i | · | ·
CNCCOc1ccccc1-c1ccccc1 | i | 9.9 | i | i | i | i | · | ·
Cc1ccccc1-n1c(C)nnc1SCC(=O)N(C)C1CCS(=O)(=O)C1 (configuration not stated) | i | 0.5 | i | i | i | i | · | ·
O=S(=O)(c1ccc(Br)s1)N1CCN(Cc2ccc3c(c2)OCO3)CC1 | i | 2.5 | i | i | -9.34* | i | 89.5* | 85.8*
N=c1oc2cc(O)ccc2cc1C(=O)Nc1ccccn1 | i | 13.6 | i | i | · | · | · | ·
Cc1ccc(Cl)cc1N1CCN(C(=O)CCCn2c(=O)c3cccn3c3cccnc32)CC1 | i | -12.7 | i | i | -7.89* | i | 84.0* | 49.8*
CCC(C)c1ccccc1NC(=O)CN1CCN(C/C=C/c2ccccc2)CC1 (configuration not stated) | i | -16.4 | i | i | -10.3* | i | 76.0* | 83.8*
CCOc1ccc(N2CC(C(=O)Nc3nnc(Cc4ccccc4)s3)CC2=O)cc1 (configuration not stated) | i | -11.3 | i | i | i | i | · | ·
Cc1ccc2nc(SCC(=O)Nc3cc([N+](=O)[O-])ccc3F)[nH]c2c1 | i | 5.5 | i | i | i | i | · | ·
COc1ccc(CCC(=O)NCCNC(=O)CCc2ccc(OC)cc2)cc1 | i | 6.3 | i | i | i | i | · | ·
COc1ccc(OC)c(NC(=O)c2[nH]c(C)c(C(C)=O)c2C)c1 | i | · | i | i | i | i | · | ·
O=C(OCCN1CCCCC1)C1(c2ccccc2)CCCC1 | i | -3.6 | i | i | -9.98* | i | 92.5* | 92.3*
Cc1ccc(S(=O)(=O)Nc2ccc(S(=O)(=O)N3CCOCC3)cc2)cc1[N+](=O)[O-] | i | 12.3 | i | i | i | i | · | ·
CCC[C@@H](NS(=O)(=O)c1ccc(C)cc1)C(=O)Oc1ccc2c3c(c(=O)oc2c1)CCC3 | i | 4.1 | i | i | -7.56* | i | 92.0* | 71.3*
CC(=O)c1ccc(OCCCN2CCCCC2)cc1 | i | 13.9 | i | i | i | i | · | ·
O=C(O)c1ccc(N/N=C/c2ccc(OC(=O)c3ccccc3Cl)cc2)cc1 | i | 1.9 | i | i | -14.1* | i | 0.0 | 0.0
SMILES | MrgX1 PAM | Lipid droplet | MrgX1 ag | MrgX1 antagonist | RGS4 pot | RGS4 block | RGS4 act valid | M3R Ca counter
COC(=O)C1=C(O)/C(=C/c2cccc(OC)c2O)N=C1C | i | 6.8 | i | i | i | i | · | ·
Sc1oc(-c2ccccc2)cc1C=Nc1ccccc1 | i | 10.1 | i | i | i | i | · | ·
Cc1c(Cl)cccc1NC(=O)N1CCN(C(=O)c2ccco2)CC1 | i | · | i | i | i | i | · | ·
c1ccc(COc2ccc(OCCCN3CCCCC3)cc2)cc1 | i | 25.4 | i | i | -7.71* | i | 90.0* | 62.8*
Cc1nn(-c2ccccc2)c(C)c1NC(=O)COC(=O)c1cccc(OC(F)F)c1 | i | · | i | i | -8.37* | i | 0.0 | 0.0
O=C(CCC1CCCN(C2C3CC4CC(C3)CC2C4)C1)NCc1ccc(F)c(F)c1 (configuration not stated) | i | -20.6 | i | i | -7.66* | i | 81.0* | 45.3*
O=C(CNC(=O)Cc1ccc(Cl)cc1)NCc1ccco1 | i | -9.1 | i | i | i | i | · | ·
COc1ccc(CC(=O)Nc2nc(-c3ccc(F)c(F)c3)cs2)cc1 | i | 0.5 | i | i | -9.97* | i | 92.5* | 96.3*
COc1ccc(C2(C)NC(=O)N(CC(=O)Nc3cccnc3Cl)C2=O)cc1 (configuration not stated) | i | -0.9 | i | i | i | i | · | ·
O=C(CCS(=O)(=O)Cc1ccccc1)Nc1nc2c(s1)CCCC2 | i | 20.5 | i | i | -10.6* | i | 0.0 | 0.0
COc1ccccc1N(C)S(=O)(=O)c1ccc(C(=O)NC(C)c2ccccc2)cc1 (configuration not stated) | i | -23.8 | i | i | i | i | · | ·

Screening data deposited in PubChem by several laboratories.
